The series is classed as in vivo, Wistar rats. As to conditions: for Detection in rat plasma samples over the sampling period (LC-MS/MS quantitation): concentrations lower than LLOQ. An outline of the steps: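 Male Wistar rats (200 ± 20 g) were acclimated 7 days with food and water ad libitum. Crude extract, predissolved in 0.5% DMSO and dispersed in 5 mg/mL sodium carboxymethylcellulose, was given intragastrically at 200 mg/kg. Heparinized blood was taken on ice at 0–24 h (12 points) and spun; plasma was held at −20 °C. Plasma (100 μL) plus IS was extracted with ethyl acetate, then 14 bufadienolides quantified by UHPLC-MS/MS against LLOQ.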

The mark [1] stands for this setting: rat plasma, intragastric crude VB extract 200 mg/kg, n=4.
Where [2] appears, read: male, Wistar, rat, plasma, po, 200 mg/kg.
Setting [3] is: intragastric crude VB extract 200 mg/kg.

SMILES strings stand for the structures. Read-outs that look alike come from different tables or passages of the source.

Turning to `C[C@]12CC[C@H](O)C[C@H]1CC[C@@H]1[C@@H]2C(=O)[C@H](O)[C@]2(C)[C@@H](c3ccc(=O)oc3)CC[C@]12O` [CS01, pseudobufarenogin], under setting [1], the “AUC(0-t)” value was 276.956 ± 60.642 ng·h/mL, the Cmax was 67.225 ± 14.218 ng/mL, the “MRT(0-t)” value was 4.614 ± 0.481 h and the Tmax is 0.75 ± 0 h. Besides, under setting [1], the t1/2 was 3.944 ± 1.276 h.
On to `C[C@]12CC[C@H](O)C[C@H]1CC[C@@H]1[C@@H]2[C@H](O)C(=O)[C@]2(C)[C@@H](c3ccc(=O)oc3)CC[C@]12O` [CS03, arenobufagin], for which, under setting [1], the “AUC(0-t)” value came out at 1487.316 ± 407.361 ng·h/mL, the Cmax was 466.5 ± 116.920 ng/mL, the “MRT(0-t)” value came out at 3.338 ± 1.011 h and the Tmax is reported as 0.938 ± 0.125 h. Also, the t1/2 under setting [1] is 4.537 ± 2.442 h.
`C[C@]12CC[C@H]3[C@@H](CC[C@]4(O)C[C@@H](O)CC[C@]34C=O)[C@@]1(O)CC[C@@H]2c1ccc(=O)oc1` [CS04, hellebrigenin]: under setting [1], the “AUC(0-t)” value came out at 104.246 ± 20.661 ng·h/mL, the Cmax was found to be 13.35 ± 2.243 ng/mL, the “MRT(0-t)” value amounted to 6.478 ± 1.035 h and the Tmax is on record as 1.438 ± 0.657 h. Further, the t1/2 under setting [1] came out at 4.884 ± 2.116 h.
The corresponding values for `CC(=O)O[C@H]1[C@H]2O[C@]23[C@@H]2CC[C@]4(O)C[C@@H](O)CC[C@]4(C=O)[C@H]2CC[C@]3(C)[C@H]1c1ccc(=O)oc1` [CS11, 19-oxocinobufotalin] are 3.669 ± 0.511 ng·h/mL, 2.752 ± 0.814 ng/mL, 0.942 ± 0.05 h, 0.562 ± 0.239 h and 2.614 ± 2.802 h.
Regarding `C[C@]12CC[C@H](O)C[C@@]1(O)CC[C@@H]1[C@@H]2CC[C@]2(C)[C@@H](c3ccc(=O)oc3)CC[C@]12O` [CS14, telocinobufagin], under setting [2], the AUC(0-t) was determined as 7.22 ± 0.428 ng·h/mL, the peak level (Cmax) was 4.84 ± 1.09 ng/mL, the MRT last worked out at 0.932 ± 0.129 h and the Tmax came out at 0.521 ± 0.315 h. Under setting [2], this molecule gave a half-life of 1.88 ± 1.19 h.
With `CC(=O)O[C@H]1C[C@]2(O)[C@@H]3CC[C@@H]4C[C@@H](O)CC[C@]4(C)[C@H]3CC[C@]2(C)[C@H]1c1ccc(=O)oc1` [CS15, bufotalin], the “Detection in rat plasma samples over the sampling period (LC-MS/MS quantitation)” value under setting [3] was “not detected”.
Same read-out and setting: under `C[C@]12CC[C@H]3[C@@H](CC[C@@H]4C[C@@H](O)CC[C@@]43C=O)[C@]13O[C@@H]3CC2c1ccc(=O)oc1` (stereo partly drawn) [CS16, resibufagin] stands “not detected”.
As to `CC(=O)O[C@H]1[C@H]2O[C@]23[C@@H]2CC[C@@H]4C[C@@H](O)CC[C@]4(C=O)[C@H]2CC[C@]3(C)[C@H]1c1ccc(=O)oc1` [CS17, 19-oxocinobufagin], the “Detection in rat plasma samples over the sampling period (LC-MS/MS quantitation)” value under setting [3] is “not detected”.
Turning to `CC(=O)O[C@H]1[C@H]2O[C@]23[C@@H]2CC[C@]4(O)C[C@@H](O)CC[C@]4(C)[C@H]2CC[C@]3(C)[C@H]1c1ccc(=O)oc1` [CS19, cinobufotalin], the “Detection in rat plasma samples over the sampling period (LC-MS/MS quantitation)” value under setting [3] was “not detected”.
Consider `C[C@]12CC[C@H](O)C[C@H]1CC[C@@H]1[C@@H]2CC[C@]2(C)[C@@H](c3ccc(=O)oc3)CC[C@]12O` [CS21, bufalin], for which, under setting [2], the AUC(0-t) was 17 ± 1.76 ng·h/mL, the Cmax was 7.08 ± 1.85 ng/mL, the MRT last worked out at 1.48 ± 0.115 h and the Tmax is 0.396 ± 0.292 h. Also, the half-life under setting [2] is 1.77 ± 0.821 h.
The corresponding values for `C[C@]12CC[C@H](O)C[C@H]1CC[C@@H]1[C@@H]2CC[C@]2(C)[C@@H](c3ccc(=O)oc3)C[C@H]3O[C@]132` [CS22, resibufogenin] are 4.53 ± 0.701 ng·h/mL, 3.79 ± 3.78 ng/mL, 0.836 ± 0.141 h, 0.333 ± 0.204 h and 1.2 ± 0.477 h.
The corresponding values for `CC(=O)O[C@H]1[C@H]2O[C@]23[C@@H]2CC[C@@H]4C[C@@H](O)CC[C@]4(C)[C@H]2CC[C@]3(C)[C@H]1c1ccc(=O)oc1` [CS23, cinobufagin] are 5.2 ± 2.83 ng·h/mL, 7.29 ± 10.4 ng/mL, 0.913 ± 0.23 h, 0.833 ± 0.825 h and 1.32 ± 0.526 h.
Consider `C[C@]12CC[C@H](O)C[C@H]1CC[C@@H]1[C@@H]2CC[C@]2(C)[C@@H](c3ccc(=O)oc3)[C@@H](O)[C@H]3O[C@]132` [CS30, desacetylcinobufagin], for which, under setting [2], the AUC(0-t) stood at 104 ± 6.06 ng·h/mL, the Cmax is 24.1 ± 2.27 ng/mL, the MRT last came to 4.67 ± 1.01 h and the Tmax turned out to be 0.875 ± 0.25 h. The half-life under setting [2] was 10.8 ± 5.24 h.
For `C[C@]12CC[C@H](O)C[C@H]1CC[C@@H]1[C@@H]2[C@H](O)C[C@]2(C)[C@@H](c3ccc(=O)oc3)CC[C@]12O` [CS36, gamabufotalin], in that order: 223 ± 11.3 ng·h/mL, 84.4 ± 4 ng/mL, 2.5 ± 0.603 h, 0.812 ± 0.125 h and 2.82 ± 1.27 h.

Source of the values: publication PMC9073132 (Journal of Pharmaceutical Analysis, 2021).
